# Measured values reported in paper PMC12046972 (ChemMedChem, 2025).
# pIC50: −log10 of the molar value.
# Legend:
# SHIP1 [1] = target: T1, SHIP1 (Homo sapiens, UniProt Q92835); assay: malachite green assay for phosphatase activity, SHIP1; format: biochemical; conditions: described in words; for Inhibition of SHIP1: malachite green assay, compounds evaluated at 1 mM; for selectivity between SHIP1 and SHIP2: malachite green assay at 1 mM
# T1 sequence (Q92835 1-1189): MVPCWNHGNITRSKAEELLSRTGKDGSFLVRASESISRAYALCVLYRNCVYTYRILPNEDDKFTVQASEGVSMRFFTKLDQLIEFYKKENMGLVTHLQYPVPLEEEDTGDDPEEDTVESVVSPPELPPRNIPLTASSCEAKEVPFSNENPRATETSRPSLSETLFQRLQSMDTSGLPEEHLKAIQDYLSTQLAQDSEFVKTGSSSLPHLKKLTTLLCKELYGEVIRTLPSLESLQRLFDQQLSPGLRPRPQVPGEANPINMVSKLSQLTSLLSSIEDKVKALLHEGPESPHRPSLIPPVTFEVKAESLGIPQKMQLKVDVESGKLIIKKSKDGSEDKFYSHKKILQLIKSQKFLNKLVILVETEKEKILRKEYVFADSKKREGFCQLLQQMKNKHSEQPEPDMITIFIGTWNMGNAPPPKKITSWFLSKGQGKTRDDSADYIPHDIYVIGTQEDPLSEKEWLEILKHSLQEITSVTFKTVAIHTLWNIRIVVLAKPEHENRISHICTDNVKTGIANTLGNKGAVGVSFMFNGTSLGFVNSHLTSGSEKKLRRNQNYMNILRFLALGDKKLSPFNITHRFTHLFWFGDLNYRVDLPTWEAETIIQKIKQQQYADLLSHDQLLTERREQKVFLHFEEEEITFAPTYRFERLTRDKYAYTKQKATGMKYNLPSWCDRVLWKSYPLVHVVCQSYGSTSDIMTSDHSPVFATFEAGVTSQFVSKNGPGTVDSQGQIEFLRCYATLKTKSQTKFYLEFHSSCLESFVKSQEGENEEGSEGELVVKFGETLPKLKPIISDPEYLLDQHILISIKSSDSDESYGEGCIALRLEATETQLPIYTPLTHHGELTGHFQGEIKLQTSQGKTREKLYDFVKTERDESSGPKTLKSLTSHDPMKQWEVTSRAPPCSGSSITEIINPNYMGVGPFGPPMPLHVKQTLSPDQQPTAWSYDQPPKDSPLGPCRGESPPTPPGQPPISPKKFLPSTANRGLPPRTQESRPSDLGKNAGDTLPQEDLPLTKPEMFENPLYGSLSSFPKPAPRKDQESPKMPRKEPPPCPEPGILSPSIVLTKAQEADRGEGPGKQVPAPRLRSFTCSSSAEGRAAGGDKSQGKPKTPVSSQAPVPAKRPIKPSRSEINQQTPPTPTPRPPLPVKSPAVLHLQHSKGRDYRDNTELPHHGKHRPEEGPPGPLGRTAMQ
# Method in brief: (§1)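 Phosphate released from C8-PI(3,4,5)P3 (short-chain substrate used to avoid micelles) measured by malachite green colorimetric readout. Reactions contained only SHIP enzyme, buffer and substrate, with no surfactant. Test compounds were tested at 1 mM from DMSO/buffer mixtures. Values are means of at least 3 measurements, with standard deviation.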
# SHIP2 [2] = target: T2, SHIP2 (Homo sapiens, UniProt O15357); assay: malachite green assay for phosphatase activity, SHIP2; format: biochemical; conditions: compounds evaluated at 1 mM, described in words
# T2 sequence (O15357 1-1258): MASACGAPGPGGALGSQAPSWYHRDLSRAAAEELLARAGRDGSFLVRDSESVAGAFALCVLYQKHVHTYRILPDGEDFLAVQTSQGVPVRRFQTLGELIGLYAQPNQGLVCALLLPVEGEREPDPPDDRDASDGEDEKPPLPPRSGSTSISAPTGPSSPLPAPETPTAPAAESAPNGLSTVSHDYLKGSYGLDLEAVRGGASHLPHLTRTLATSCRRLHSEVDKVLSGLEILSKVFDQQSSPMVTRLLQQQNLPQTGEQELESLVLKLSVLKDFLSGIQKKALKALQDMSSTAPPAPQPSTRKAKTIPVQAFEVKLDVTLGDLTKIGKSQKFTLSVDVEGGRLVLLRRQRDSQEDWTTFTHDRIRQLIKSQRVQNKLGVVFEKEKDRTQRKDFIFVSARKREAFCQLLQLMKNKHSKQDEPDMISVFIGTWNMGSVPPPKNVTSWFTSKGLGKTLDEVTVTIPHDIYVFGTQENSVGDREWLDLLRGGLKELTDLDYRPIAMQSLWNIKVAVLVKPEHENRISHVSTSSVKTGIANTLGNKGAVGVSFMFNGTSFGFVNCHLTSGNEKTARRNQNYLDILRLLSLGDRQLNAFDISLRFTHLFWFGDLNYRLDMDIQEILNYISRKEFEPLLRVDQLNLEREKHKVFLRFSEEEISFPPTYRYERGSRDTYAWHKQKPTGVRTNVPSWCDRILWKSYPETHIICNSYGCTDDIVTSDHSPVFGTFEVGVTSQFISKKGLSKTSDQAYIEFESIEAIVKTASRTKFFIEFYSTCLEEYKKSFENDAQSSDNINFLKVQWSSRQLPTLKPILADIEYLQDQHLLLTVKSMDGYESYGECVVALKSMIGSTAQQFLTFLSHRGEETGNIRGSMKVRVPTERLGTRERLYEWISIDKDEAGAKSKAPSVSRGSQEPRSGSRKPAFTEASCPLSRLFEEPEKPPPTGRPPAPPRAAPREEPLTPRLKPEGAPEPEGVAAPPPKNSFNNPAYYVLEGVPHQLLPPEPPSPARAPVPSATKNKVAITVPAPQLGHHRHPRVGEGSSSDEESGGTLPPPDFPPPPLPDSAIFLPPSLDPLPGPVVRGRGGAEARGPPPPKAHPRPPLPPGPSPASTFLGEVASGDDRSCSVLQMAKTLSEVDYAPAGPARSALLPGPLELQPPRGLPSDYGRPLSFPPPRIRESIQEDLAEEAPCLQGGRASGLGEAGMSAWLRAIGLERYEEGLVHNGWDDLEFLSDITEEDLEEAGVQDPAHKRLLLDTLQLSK
# Method in brief: as §1
# solubility in water = format: physicochemical; conditions: in words
# SHIP1 [3] = target: T1, SHIP1; assay: fluorescence polarization; format: biochemical; conditions: general statement in the docking discussion
# SHIP1 [4] = target: T1, SHIP1; conditions: read-out: IC50 for SHIP1; cited from earlier work
# SHIP2 [5] = target: T2, SHIP2; conditions: ref 19a; cited from earlier work
# mice = conditions: treatment of mice; cited from earlier work
# microglial cell lines = conditions: a number of microglial cell lines; cited from earlier work
# solubility in DMSO = conditions: in words
Compound,Inhibition of SHIP1 (SHIP1 [1]),Inhibition of SHIP2 (SHIP2 [2]),solubility in water (solubility in water),further results
CC(=O)NC1CCC2(C)C(CCC3C2CCC2(C)C(C(C)CCCC(C)C)CCC32)C1 (stereo not shown) [Compound 13],inactive,inactive,,
CC(C)CCC[C@@H](C)[C@H]1CC[C@H]2[C@@H]3CC[C@H]4C[C@@H](N)[C@H](N)C[C@]4(C)[C@H]3CC[C@]12C [Compound 47],least effective inhibitors,least effective inhibitors,insoluble in water,
"CC(C)CCC[C@@H](C)[C@H]1CC[C@H]2[C@@H]3CCC4C[C@H](N)CC[C@]4(C)[C@H]3CC[C@]12C.Cl (stereo partly drawn) [Compound 1, 3α-Aminocholestane Hydrochloride]",significant activity,significant activity,,selectivity between SHIP1 and SHIP2 (SHIP1 [1]): more selectivity for SHIP1; selectivity between the two SHIP paralogs (SHIP1 [3]): some selectivity for SHIP1; pIC50 (SHIP1 [4]): ~5.00; selective for SHIP1 over SHIP2 (SHIP2 [5]): at least 4 fold; in vivo bioactivity (mice): in vivo bioactivity comparable to genetic phenotypes observed in SHIP knockout mice; microglial phagocytosis of dead neurons (microglial cell lines): much less effective; solubility in DMSO (solubility in DMSO): insoluble in DMSO; solubility in DMSO (solubility in DMSO; listed as 3AC): nearly insoluble in DMSO
CC(C)CCCC(C)C1CCC2C3CCC4CC(O)C(N)CC4(C)C3CCC12C (stereo not shown) [Compound 37],significant inhibition of SHIP1,,insoluble in water,
CC(C)CCCC(C)C1CCC2C3CCC4CC(N)CCC4(C)C3CCC12C.Cl (stereo not shown) [Compound 11],significant activity,significant activity,,
CC(C)CCC[C@@H](C)[C@H]1CC[C@H]2[C@@H]3CC[C@H]4C[C@H](NS(C)(=O)=O)CC[C@]4(C)[C@H]3CC[C@]12C [Compound 12],inactive,inactive,,
CC(C)CCC[C@@H](C)[C@H]1CC[C@H]2[C@@H]3CC[C@H]4CC(N)C(N)C[C@]4(C)[C@H]3CC[C@]12C (stereo partly shown) [Compound 45],,,insoluble in water,
CC(C)CCC[C@@H](C)[C@H]1CC[C@H]2[C@@H]3CC[C@H]4C[C@H](N(C)C)CC[C@]4(C)[C@H]3CC[C@]12C [Compound 15],active,significantly less effect,,selectivity between SHIP1 and SHIP2 (SHIP1 [1]): selective inhibition of SHIP1
